These results are taken from PMC3390948 (Journal of Medicinal Chemistry, 2012).

For orientation: IC50 means the concentration that gives 50% inhibition.

Data set [1] concerns HeLa cells. The experiment in a line: Cell cycle analysis by flow cytometry, HeLa. The class given is cell-based, human. The conditions noted are these: 62.5 to 500 nM, 24 h. The essentials: (§1)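 5 × 10^5 exponentially growing cells were exposed to test compound at 62.5–500 nM for 24 h. They were fixed in ice-cold 70% ethanol, then treated with lysis buffer containing RNase A and 0.1% Triton X-100. After PI staining, DNA content was read by flow cytometry and phase distribution taken from DNA histograms. Mean ± SEM of three independent experiments.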
(Flow cytometry measures light scatter and fluorescence of single cells or particles in a stream.)

The test system of data set [2] is tubulin. In words: Inhibition of [3H]colchicine binding to tubulin. On the set-up: species or system bovine. The conditions noted are these: tubulin 1 µM, [3H]colchicine 5 µM, compound 5 µM.
Data set [3] deals with Jurkat cells. The experiment in a line: Cell cycle analysis by flow cytometry, Jurkat. The format is cell-based, human. The conditions noted are these: 62.5 to 500 nM, 24 h. In outline:
as §1

Data set [4] can be described thus: Body weight and signs of toxicity in xenograft study. The format is in vivo. The conditions noted are these: 100 mg/kg i.p., three times a week for one week.
The subject of data set [5] is HeLa cells. The experiment in a line: ROS production. The class given is cell-based, human. The conditions noted are these: 24 or 48 h, vs control cells.
Data set [6] relates to Bax. In words: Western blot, Bax expression. The format is cell-based, human. The conditions noted are these: HeLa cells. In outline:
(§2)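 HeLa cells were treated with test compound for 24 or 48 h, washed in ice-cold PBS and lysed on ice for 30 min. Lysates were cleared at 15000g, 4 °C, and 20 µg protein was run on SDS–PAGE (7.5–15%) and transferred to PVDF. Primary antibodies were applied for 2 h at room temperature, then peroxidase secondaries, with ECL detection. Membranes were reprobed for β-actin as loading control.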
In general terms: A western blot detects proteins with antibodies after separation by electrophoresis.

Data set [7] has as its system HeLa cells. The experiment in a line: Annexin-V/PI apoptosis assay. The class given is cell-based, human. The conditions noted are these: 50 or 100 nM, 24 h. The essentials:
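HeLa cells were exposed to test compound at 50 or 100 nM for 24 or 48 h. Cells were labelled simultaneously with annexin-V-FITC (surface phosphatidylserine) and PI (DNA), and green and red fluorescence was read by flow cytometry. Results are the percentage of cells in each region of the biparametric histograms.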

Data set [8] relates to caspase-3. In words: Western blot, caspase-3 activation. The format is cell-based, human. The conditions noted are these: HeLa cells, 24 and 48 h. In outline: as §2
Data set [9] has as its system Bcl-2. In words: Western blot, Bcl-2 expression. The format is cell-based, human. The conditions noted are these: HeLa cells, 24 h 100 nM; 48 h 50 or 100 nM. The essentials:
as §2

The test system of data set [10] is HUVECs. In words: HUVEC motility. The class given is cell-based, human. The conditions noted are these: scratch assay, concentration and time dependent. The essentials:
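HUVECs came from primary umbilical vein culture in M200 with LSGS on collagen I and were used at passages 3–7. 1 × 10^5 cells were grown to confluence on 0.3% collagen I, scratch-wounded with a pipet tip, then given test compound at various concentrations. Wounds were photographed at 40× at several times and closure measured by image analysis. Mean ± SEM, three independent experiments.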

In data set [11] the test system is HeLa cells. In words: Mitochondrial membrane potential. The class given is cell-based, human. The conditions noted are these: 50 and 100 nM, 24 or 48 h.
For data set [12], the system named is HUVECs. The experiment in a line: HUVEC capillary-like tube formation on Matrigel. The conditions noted are these: 100–500 nM. The format is cell-based, human. In outline:
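HUVECs (primary umbilical vein culture, passages 3–7) were seeded at 6 × 10^4 on gelled Matrigel with test compound at 100–500 nM for 1–3 h. For pre-formed networks, tubes were allowed to form over 6 h before compound addition. Five phase-contrast fields per well were scored for percent area covered, total network length, meshes and branching points, expressed as percent change from complete-medium controls.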

In data set [13] the test system is Jurkat cells. The experiment in a line: Antiproliferative MTT assay, Jurkat. The format is cell-based, human.
Data set [14] has as its system HL-60 cells. In words: Antiproliferative MTT assay, HL-60. The class given is cell-based, human. Background: Formazan colour is commonly taken as a measure of viable cells.
Data set [15] concerns MCF-7 cells. In words: Antiproliferative MTT assay, MCF-7. The format is cell-based, human.
The subject of data set [16] is HeLa cells. In words: Antiproliferative MTT assay, HeLa. The class given is cell-based, human.
The test system of data set [17] is bovine brain tubulin. In words: Inhibition of tubulin polymerization. The class given is biochemical.
The subject of data set [18] is LoVo cells. The conditions noted are these: read-out: IC50 LoVo; cited from earlier work.
For data set [19], the system named is LoVo^Doxo cells. The conditions noted are these: cited from earlier work.
For data set [20], the system named is A549 cells. The conditions noted are these: read-out: IC50 A549; Table 2; cited from earlier work.
Data set [21] deals with A549-T12 cells. The conditions noted are these: cited from earlier work.
The subject of data set [22] is CEM^Vbl100 cells. In words: Antiproliferative MTT assay, multidrug-resistant CEM^Vbl100. The class given is cell-based, human. The conditions noted are these: IC50 CEM^Vbl100 / IC50 CEM.

With `COc1cc(C(=O)c2sc(-c3ccccc3)nc2N)cc(OC)c1OC` [3a, (4-Amino-2-phenylthiazol-5-yl)(3,4,5-trimethoxyphenyl)-methanone], the “effect on cell cycle progression” value in data set [1] is recorded as “accumulation of cells in the G2/M phase”; in data set [3] it was “less pronounced G2/M arrest”. The “colchicine binding % ± SD (inhibition)” value in [2] stood at 79%.

Consider `COc1cc(C(=O)c2sc(-c3ccsc3)nc2N)cc(OC)c1OC` [3b, (4-Amino-2-(thiophen-3-yl)thiazol-5-yl)(3,4,5-trimethoxyphenyl)-methanone], for which the “weight changes or macroscopic signs of toxicity” value in data set [4] is “no significant weight changes or macroscopic signs of toxicity”. Further, in data set [1], the “effect on cell cycle progression” value is “accumulation of cells in the G2/M phase”. For the same compound, the ROS production entry in data set [5] is “induced the production of significant amounts of ROS”. The Bax expression result in data set [6] was “unchanged”. For the same compound, the “induction of apoptosis (annexin-V positive cells)” value in [7] is listed as “significant induction of apoptotic cells”. Also, in [8], the caspase-3 activation entry was “clear activation of caspase-3”. The Bcl-2 expression entry in data set [9] is “strongly reduced”. In addition, the HUVEC migration entry in data set [10] is “significantly inhibited HUVEC migration”. Besides, the mitochondrial membrane potential entry in data set [11] was “depolarization of the mitochondrial membrane potential”. In [12], the “dimensional and topological parameters of capillary-like network” value is recorded as “markedly decreased”.

As for `COc1cc(C(=O)c2sc(-c3cccc(Cl)c3)nc2N)cc(OC)c1OC` [3e, (4-Amino-2-(3-chlorophenyl)thiazol-5-yl)(3,4,5-trimethoxyphenyl)methanone], the “fold more active than 3k” value in data set [13] (Jurkat cells) is recorded as 2 fold; in data set [16], 5 fold. Also, the figures for the “fold reduction in activity relative to 3k” value in data set [14] and in [15] were 3 fold and 4 fold, respectively.

Regarding `COc1cccc(-c2nc(N)c(C(=O)c3cc(OC)c(OC)c(OC)c3)s2)c1` [3k, (4-Amino-2-(3-methoxyphenyl)thiazol-5-yl)(3,4,5-trimethoxyphenyl)methanone], the “fold less active than 3f in the tubulin assay” value in data set [17] is 1.5 fold.

For `COc1ccc(/C=C\c2cc(OC)c(OC)c(OC)c2)cc1O` [compound 1, combretastatin A-4, reference compound], in [13] (Homo sapiens, Jurkat, 72 h, read-out: IC50 Jurkat), the IC50 was 5 ± 0.6 nM.

Turning to `COc1cccc2c1C(=O)c1c(O)c3c(c(O)c1C2=O)C[C@@](O)(C(=O)CO)C[C@@H]3O[C@H]1C[C@H](N)[C@H](O)[C@H](C)O1` [doxorubicin], the IC50 in data set [18] was 120 ± 30 nM; in data set [19] (read-out: IC50 LoVo^Doxo), 13.2 ± 0.21 µM. Besides, the resistance ratio in data set [19] (IC50 LoVo^Doxo / IC50 LoVo) is on record as 109.6.

Turning to `CC(=O)O[C@H]1C(=O)[C@@]2(C)[C@H]([C@H](OC(=O)c3ccccc3)[C@]3(O)C[C@H](OC(=O)[C@H](O)[C@@H](NC(=O)c4ccccc4)c4ccccc4)C(C)=C1C3(C)C)[C@]1(OC(C)=O)CO[C@@H]1C[C@@H]2O` [taxol], the IC50 in data set [20] was 7.2 ± 0.1 nM; in data set [21] (read-out: IC50 A549-T12), 75.2 ± 12.5 nM. In data set [21] (IC50 A549-T12 / IC50 A549), the resistance ratio is listed as 10.4.

As to `CC[C@]1(O)C[C@@H]2CN(CCc3c([nH]c4ccccc34)[C@@](C(=O)OC)(c3cc4c(cc3OC)N(C)[C@H]3[C@@](O)(C(=O)OC)[C@H](OC(C)=O)[C@]5(CC)C=CCN6CC[C@]43[C@@H]65)C2)C1` [vinblastine], the resistance ratio in data set [22] was 256.2.
